# Results of several laboratories.
# Protocols differ between the studies behind these lines.
# Target: Mitogen-activated protein kinase kinase kinase 13 (MAP3K13, Homo sapiens, UniProt O43283)
# Residues used in one study (O43283 1-966): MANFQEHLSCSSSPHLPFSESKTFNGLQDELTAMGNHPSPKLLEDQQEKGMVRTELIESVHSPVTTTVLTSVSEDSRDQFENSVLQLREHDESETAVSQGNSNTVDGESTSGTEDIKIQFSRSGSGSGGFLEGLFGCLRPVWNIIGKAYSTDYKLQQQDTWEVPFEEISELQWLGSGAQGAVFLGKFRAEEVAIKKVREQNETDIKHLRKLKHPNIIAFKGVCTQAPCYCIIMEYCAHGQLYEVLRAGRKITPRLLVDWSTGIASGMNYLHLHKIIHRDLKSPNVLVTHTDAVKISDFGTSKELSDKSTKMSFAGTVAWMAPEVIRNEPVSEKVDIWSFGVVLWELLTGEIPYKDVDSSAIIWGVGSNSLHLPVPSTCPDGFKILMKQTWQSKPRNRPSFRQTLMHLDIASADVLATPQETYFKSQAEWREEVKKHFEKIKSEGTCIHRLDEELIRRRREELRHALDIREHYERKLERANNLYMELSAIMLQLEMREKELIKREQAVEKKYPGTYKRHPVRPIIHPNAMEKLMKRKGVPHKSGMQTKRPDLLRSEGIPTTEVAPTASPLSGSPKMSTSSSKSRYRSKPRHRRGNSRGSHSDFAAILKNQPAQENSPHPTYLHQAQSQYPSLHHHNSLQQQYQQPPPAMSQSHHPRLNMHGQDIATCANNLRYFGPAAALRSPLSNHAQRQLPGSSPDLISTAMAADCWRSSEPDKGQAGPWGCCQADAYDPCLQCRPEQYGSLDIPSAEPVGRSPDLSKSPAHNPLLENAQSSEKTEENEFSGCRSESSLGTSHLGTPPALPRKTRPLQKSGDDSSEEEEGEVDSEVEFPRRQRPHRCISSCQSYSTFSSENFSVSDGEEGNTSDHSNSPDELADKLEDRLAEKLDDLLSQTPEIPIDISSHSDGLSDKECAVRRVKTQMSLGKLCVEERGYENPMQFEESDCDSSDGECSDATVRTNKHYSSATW
Compound,observed,method,tested at,remaining binding [%]
COc1cnc(Nc2cccc(S(N)(=O)=O)c2)nc1N1CCN(c2ccccc2)CC1,binding,competition with immobilised ligand,1 µM,96
CC(=O)C1=C(C)N(c2cccc(C(F)(F)F)c2)C(=O)N[C@@H]1c1ccc(C#N)nc1,cell-free assay,competition with immobilised ligand,1 µM,92.4
COc1cnc(Nc2cccc(S(N)(=O)=O)c2)nc1N1CCN(c2ccccc2)C(=O)C1,binding,competition with immobilised ligand,1 µM,100
O=C(NCCCN1CCOCC1)c1ccc(Nc2nccc(-c3cc4ccccc4s3)n2)cc1,binding,competition with immobilised ligand,1 µM,79
CN(CCCC(F)(F)F)c1nccc(-c2cnn3ncccc23)n1,binding,,1 µM,100
CC(=O)N1CCC(c2ccc(C(=O)NC(=N)N)cc2C(F)(F)F)CC1,cell-free assay,competition with immobilised ligand,1 µM,100
COc1ncc2cc3ccccc3nc2c1C#N,cell-free assay,competition with immobilised ligand,5 µM,92
O=C(Nc1c[nH]nc1C(=O)NC1CCNCC1)c1cc(F)cc(F)c1,binding,competition with immobilised ligand,1 µM,100
COc1cc(-c2cn(C3CCc4c(F)cccc4N(CC(F)(F)F)C3=O)nn2)ccc1-n1cnc(C)c1 (centres unmarked),cell-free assay,competition with immobilised ligand,1 µM,75
Cc1cnn2ncc(-c3ccnc(N(C)C)n3)c2c1,binding,,1 µM,70
COc1ccc2c(c1)O[C@H](c1ccc(OC)c(OC)c1)C[C@@H]2NC(=O)C1(c2ccc3c(c2)OC(F)(F)O3)CC1,cell-free assay,competition with immobilised ligand,1 µM,91
C[C@H]1CCN(c2nccc(-c3cnn4ncccc34)n2)C1,binding,,1 µM,62
O=C(NCCCN1CCOCC1)c1ccc(Nc2ncc(Cl)c(-c3ccc(Cl)s3)n2)cc1,binding,competition with immobilised ligand,1 µM,92
O=C(NCCCC1CCCCC1)c1ccc(CNC(=O)c2cnn(-c3ccccc3)c2C(F)(F)F)cc1,cell-free assay,competition with immobilised ligand,0.1 µM,100
F[C@@H]1CCN(c2nccc(-c3cnn4ncccc34)n2)C1,binding,,1 µM,100
c1cncc(-c2cccc(Nc3nccc(NC4CCCCC4)n3)c2)c1,binding,competition with immobilised ligand,10 µM,83
CN(C)c1nccc(-c2cnn3ncccc23)n1,binding,,1 µM,85
O=C(O)[C@@H]1[C@@H](Cn2nnc3ccccc3c2=O)CC[C@H]1C(=O)c1ccc(OCCC2CCOCC2)cc1,cell-free assay,competition with immobilised ligand,1 µM,70
CN(C)c1ncc(F)c(-c2cnn3ncccc23)n1,binding,,1 µM,90
O=C(c1ccc(Nc2ncc(Cl)c(-c3ccc(Cl)s3)n2)cc1)N1CCC(N2CCCC2)CC1,binding,competition with immobilised ligand,1 µM,48
